Reference: ChEMBL document CHEMBL3399948, “Discovery of 7-azaindole derivatives as potent Orai inhibitors showing efficacy in a preclinical model of asthma” (Bioorg Med Chem Lett, 2015)
Values belong to the compound of their own block, whether it stands above or below them.

Experiments:
[1] = Inhibition of Orai-mediated calcium entry in human Jurkat E6-1 cells after 1 hr by FLIPR assay; assay type: cell-based
[2] = Inhibition of Orai channel in phytohemagglutinin-stimulated human Jurkat E6-1 cells assessed as NFAT-induced transcription measured as IL-2 level after 20 hrs by ELISA; assay type: cell-based
[3] = Solubility of the compound in water; assay type: physicochemical
[4] = target: Calcium release-activated calcium channel protein 1 (Homo sapiens, UniProt Q96D31); assay: Inhibition of human Orai1/STIM1 expressed in HEK293 cells assessed as inhibition of channel-mediated calcium current by electrophysiology assay in presence of 10 mM EGTA; assay type: cell-based
Outline: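 Automated whole-cell patch clamp on HEK293 cells stably expressing human STIM1/Orai1. I_CRAC activated by passive store depletion with 10 mM EGTA in the internal solution. Holding potential 0 mV; 100 ms voltage ramps applied every 3 s. IC50 from normalized inhibition, at least 3 cells per concentration; values are mean ± SD of two or more determinations.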

[5] = system: LAD2; assay: Inhibition of degranulation in human LAD2 cells assessed as inhibition of IgE-induced beta-hexosaminidase release preincubated for 30 mins by p-nitrophenyl-N-acetyl-D-glucosamide-based spectrophotometric assay; assay type: functional, cell-based
Outline: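 Human LAD2 mast cells sensitized overnight with 100 ng/mL biotin-IgE in SCF-containing medium. Supernatant β-hexosaminidase measured with p-nitrophenyl-N-acetyl-glucosamide (pH 4.5, 90 min, 37 °C), stopped with glycine pH 10, absorbance read at 405 nm.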

[6] = system: Blood; assay: Inhibition of IL2 secretion in rat whole blood after 24 hrs by Rat IL-2 DuoSet assay; assay type: functional, tissue-based
Outline: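 Rat whole blood diluted 1:4 in RPMI and stimulated with concanavalin A (62.5 µg/mL) in the presence of increasing compound concentrations for 24 h. Supernatant IL-2 quantified by rat IL-2 ELISA against a standard curve; IC50 derived.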

[7] = system: CHO; assay: Cytotoxicity against CHO cells; assay type: cell-based; details: Cricetulus griseus
[8] = Drug metabolism in rat liver microsomes at 5 uM after 30 mins in presence of NADPH; assay type: ADME; details: read-out: Drug metabolism
Outline: (§1)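 Rat or human hepatic microsomes (1 mg/mL protein) incubated with 5 µM compound plus NADPH for 30 min at 37 °C; result given as percent metabolized.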

[9] = Drug metabolism in human liver microsomes at 5 uM after 30 mins in presence of NADPH; assay type: ADME; details: read-out: Drug metabolism; outline: as §1
[10] = Passive permeability of the compound at 20 uM by PAMPA; assay type: ADME; details: read-out: permeability
[11] = Terminal half life in Wistar rat at 1 mg/kg, iv; assay type: ADME, organism-based; design: dose 1 mg/kg, route intravenous; details: in vivo, read-out: beta t1/2 (converted)
[12] = AUC (0 to 24 hrs) in Wistar rat at 1 mg/kg, iv; assay type: ADME, organism-based; design: time < 24 hr, dose 1 mg/kg, route intravenous; details: plasma
[13] = Clearance in Wistar rat at 1 mg/kg, iv; assay type: ADME, organism-based; design: dose 1 mg/kg, route intravenous; details: in vivo
[14] = Volume of distribution at steady state in Wistar rat at 1 mg/kg, iv; assay type: ADME, organism-based; design: dose 1 mg/kg, route intravenous; details: in vivo, read-out: Vdss
[15] = Cmax in Wistar rat at 10 mg/kg, po; assay type: ADME, organism-based; design: dose 10 mg/kg, route oral; details: in vivo
[16] = AUC (0 to 24 hrs) in Wistar rat at 10 mg/kg, po; assay type: ADME, organism-based; design: time < 24 hr, dose 10 mg/kg, route oral; details: plasma
[17] = Oral bioavailability in Wistar rat at 10 mg/kg; assay type: ADME, organism-based; details: in vivo
[18] = system: Rattus norvegicus; assay: (§2) Antiinflammatory activity against ovalbumin-induced model of allergic inflammation in brown Norway rat assessed as inhibition of eosinophil infiltration in bronchoalveolar lavage fluid at 3 mg/kg, po bid 1 hr before and 6.5 hrs post ovalbumin challenge measured 24 hrs post challenge relative to vehicle-treated control; assay type: functional; details: Lung
Outline: (§3)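 Brown Norway rats (200-250 g) sensitized i.p. with OVA/Alum on days 0, 14 and 21, then challenged with OVA aerosol on day 28. Oral dosing at 3, 10 or 30 mg/kg bid, 1 h before and 6.5 h after challenge. Vehicle: TPGS 11.7%, PEG-400 40%, propylene glycol 15%, water 33.3%. Eight rats per group. BALF eosinophils counted 24 h post-challenge; inhibition expressed versus vehicle. Dexamethasone served as positive control. Plasma levels measured by UPLC-MS.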

[19] = system: Rattus norvegicus; assay: as §2, with “10” for “3”; assay type: functional; details: Lung; outline: as §3
[20] = system: Rattus norvegicus; assay: as §2, with “30” for “3”; assay type: functional; details: Lung; outline: as §3
[21] = system: Rattus norvegicus; assay: as §2, with “compound administered orally” for “at 3 mg/kg, po”; assay type: functional, organism-based; details: Lung; outline: as §3
[22] = system: Rattus norvegicus; assay: as §2, with “against po dosed” for “against”, “plasma level >3-fold above IC50 for rat IL-2 inhibition compound administered” for “3 mg/kg, po”; assay type: functional; outline: as §3
[23] = Lipophilicity, log D of the compound at pH 7.4; assay type: physicochemical; details: buffer
[24] = Plasma protein binding in Wistar rat; assay type: ADME, cell-free; details: read-out: PPB
[25] = system: Rattus norvegicus; assay: as §2, with “1” for “3”; assay type: functional; details: Lung

Chain of Calcium release-activated calcium channel protein 1 (Q96D31 whole entry): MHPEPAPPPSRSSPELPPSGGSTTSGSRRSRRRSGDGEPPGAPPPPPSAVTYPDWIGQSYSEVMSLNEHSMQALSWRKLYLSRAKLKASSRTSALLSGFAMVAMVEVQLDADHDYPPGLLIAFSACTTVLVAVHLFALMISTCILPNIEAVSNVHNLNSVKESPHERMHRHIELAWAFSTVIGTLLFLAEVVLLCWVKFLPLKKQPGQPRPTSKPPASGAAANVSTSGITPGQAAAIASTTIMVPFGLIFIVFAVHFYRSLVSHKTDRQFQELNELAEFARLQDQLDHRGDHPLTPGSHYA

SMILES: Cc1cc(=O)[nH]cc1-c1cnc2[nH]c(-c3c(F)cccc3Cl)cc2c1
IC50 [1]: > 10000 nM

SMILES: Cc1cc(S(=O)(=O)N(C)C)ccc1-c1cnc2[nH]c(-c3c(F)cccc3Cl)cc2c1
IC50 [1]: 550 nM
IC50 [2]: 119 nM

SMILES: Cc1cc(S(C)(=O)=O)ccc1-c1cnc2[nH]c(-c3c(F)cccc3Cl)cc2c1
IC50 [1]: 280 nM
IC50 [2]: 290 nM

SMILES: Cn1nc(C(F)(F)F)cc1-c1cnc2[nH]c(Cc3ccccc3)cc2c1
IC50 [1]: 1400 nM
IC50 [2]: 3000 nM

SMILES: CNCc1ccc(-c2cnc3[nH]c(-c4c(F)cccc4Cl)cc3c2)c(C)c1
IC50 [1]: 10000 nM

SMILES: Cn1nc(C(F)(F)F)cc1-c1cnc2[nH]c(C3CCCCC3)cc2c1
IC50 [1]: 310 nM
IC50 [2]: 183 nM

SMILES: Cn1nc(C(F)(F)F)cc1-c1cnc2[nH]c(-c3ccccc3Cl)cc2c1
IC50 [1]: 160 nM
IC50 [2]: 260 nM

SMILES: C[C@@H]1C[C@H]2[C@@H]3CCC4=CC(=O)C=C[C@]4(C)[C@@]3(F)[C@@H](O)C[C@]2(C)[C@@]1(O)C(=O)CO [DEXAMETHASONE]
inhibition in vivo at 1 mg/kg [25]: 100%

SMILES: Cn1nc(C(F)(F)F)cc1-c1cnc2[nH]c(C3CCOCC3)cc2c1
IC50 [1]: > 10000 nM

SMILES: Cn1nc(C(F)(F)F)cc1-c1cnc2[nH]c(C3CCCC3)cc2c1
IC50 [1]: 260 nM
IC50 [2]: 270 nM

SMILES: Cc1cc(=O)n(C)cc1-c1cnc2[nH]c(-c3c(F)cccc3Cl)cc2c1
IC50 [1]: > 10000 nM

SMILES: Cc1cc(S(=O)(=O)N2CCOCC2)ccc1-c1cnc2[nH]c(-c3c(F)cccc3Cl)cc2c1
IC50 [1]: 10000 nM

SMILES: COc1ncc(-c2cnc3[nH]c(-c4c(F)cccc4Cl)cc3c2)c(C)n1
IC50 [1]: 10000 nM

Further lines, with some results ahead:

IC50 [1]: 120 nM
IC50 [2]: 56 nM
solubility [3]: < 1 µg/mL
SMILES: Fc1cccc(Cl)c1-c1cc2cc(-c3cc4c(cc3Cl)OC(F)(F)O4)cnc2[nH]1

IC50 [1]: 64 nM
IC50 [2]: 150 nM
SMILES: Cc1cc(OC(F)F)ncc1-c1cnc2[nH]c(-c3c(F)cccc3Cl)cc2c1

IC50 [1]: 150 nM
IC50 [2]: 68 nM
IC50 [4]: 440 nM
IC50 [5]: 630 nM
IC50 [6]: 740 nM
metabolised at 0.5 h, 5 µM [8]: 10%
metabolised at 0.5 h, 5 µM [9]: < 5%
Papp at 20 µM [10]: 0.66 ×10⁻⁶ cm/s
half-life [11]: 8 h
AUC(0-t) at 24 h [12]: 1820 ng·h/mL
clearance [13]: 8 mL/min/kg
Vd [14]: 5 L/kg
Cmax [15]: 807 ng/mL
AUC(0-t) at 24 h [16]: 11200 ng·h/mL
bioavailability [17]: 62%
solubility [3]: < 5 µg/mL
SMILES: COc1cc(OC)c(-c2cnc3[nH]c(-c4c(F)cccc4Cl)cc3c2)cn1
IC50 [7]: > 100000 nM
inhibition in vivo at 3 mg/kg [18]: 9%
inhibition in vivo at 10 mg/kg [19]: 68%
inhibition in vivo at 30 mg/kg [20]: 75%
inhibition [21]: Dose-dependent effect
inhibition (INH) [22]: 70%

IC50 [1]: 88 nM
IC50 [2]: 117 nM
solubility [3]: < 1 µg/mL
SMILES: Cc1nc2cc(-c3cnc4[nH]c(-c5c(F)cccc5Cl)cc4c3)c(Cl)cc2o1

logD [23]: 3.5
IC50 [1]: 82 nM
IC50 [2]: 10 nM
SMILES: COc1ccc(OC)c(-c2ccc(NC(=O)c3ccncc3F)cc2)c1

IC50 [1]: 155 nM
IC50 [2]: 180 nM
SMILES: CNS(=O)(=O)c1ccc(-c2cnc3[nH]c(-c4c(F)cccc4Cl)cc3c2)c(C)c1

logD [23]: 4.4
IC50 [1]: 75 nM
IC50 [2]: 10 nM
SMILES: Cc1nnsc1C(=O)Nc1ccc(-n2nc(C(F)(F)F)cc2C(F)(F)F)cc1

IC50 [1]: 129 nM
IC50 [2]: 120 nM
SMILES: Cc1cc(C(F)(F)F)ncc1-c1cnc2[nH]c(-c3c(F)cccc3Cl)cc2c1

IC50 [1]: 66 nM
IC50 [2]: 23 nM
IC50 [4]: < 100 nM
IC50 [5]: 372 nM
IC50 [6]: 500 nM
metabolised at 0.5 h, 5 µM [8]: < 5%
metabolised at 0.5 h, 5 µM [9]: < 5%
Papp at 20 µM [10]: < 0.05 ×10⁻⁶ cm/s
solubility [3]: < 5 µg/mL
fraction unbound [24]: < 0.001
SMILES: Cn1nc(C(F)(F)F)cc1-c1cnc2[nH]c(-c3c(F)cccc3Cl)cc2c1
IC50 [7]: > 100000 nM

IC50 [1]: 71 nM
IC50 [2]: 40 nM
IC50 [4]: 104 nM
IC50 [5]: 443 nM
IC50 [6]: 1300 nM
metabolised at 0.5 h, 5 µM [8]: 10%
metabolised at 0.5 h, 5 µM [9]: 15%
Papp at 20 µM [10]: 0.1 ×10⁻⁶ cm/s
half-life [11]: 2.1 h
AUC(0-t) at 24 h [12]: 596 ng·h/mL
clearance [13]: 24 mL/min/kg
Vd [14]: 4.2 L/kg
Cmax [15]: 153 ng/mL
AUC(0-t) at 24 h [16]: 2180 ng·h/mL
bioavailability [17]: 37%
solubility [3]: < 5 µg/mL
SMILES: COc1cc(C)c(-c2cnc3[nH]c(-c4c(F)cccc4Cl)cc3c2)cn1
IC50 [7]: > 100000 nM

IC50 [1]: 140 nM
IC50 [2]: 73 nM
SMILES: Cn1nc(C(F)(F)F)cc1-c1cnc2[nH]c(-c3c(F)cccc3F)cc2c1
